# Experimental data: publication PMC4809803 (Oncogene, 2015)
# What was measured:
# [1] = test system: FLT3 signaling in FLT3-ITD-transformed HCD-57 cells; assay: Cell signaling western blot; type: cell-based, murine; details: 3 hours
# Procedure, shortened: (§1)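 EPO-independent retrovirally transformed HCD-57 cells were treated with the indicated inhibitor concentrations for 3 h. They were lysed in whole-cell buffer (25 mM β-glycerophosphate pH 7.3, EDTA/EGTA, 1% Triton X-100, 0.1 M NaCl, 1 mM vanadate, protease inhibitors) and cleared at 13 000×g. Equal total protein was run on SDS gels and immunoblotted for pFLT3 (pY591), pERK1/2 (pT202/pY204), pAKT (pS473), total FLT3/ERK/AKT and GAPDH.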
# [2] = test system: FLT3-ITD-transformed HCD-57 cells; assay: Cell cycle analysis, propidium iodide; type: cell-based, murine; details: 100 and 500 nM, 24 hours
# parent HCD-57 cells [3] = assay: Apoptosis assay, annexin V and propidium iodide; type: cell-based, murine; details: 100 and 500 nM, 24 hours, cultured with EPO
# [4] = test system: HCD-57 cells expressing FLT3-D835H; assay: XTT cell viability assay, transformed HCD-57; type: cell-based, murine; details: 48 hours
# parent HCD-57 cells [5] = assay: XTT cell viability assay, parent HCD-57; type: cell-based, murine; details: 48 hours, with EPO
# [6] = test system: FLT3-ITD-transformed HCD-57 cells; assay: Apoptosis assay, annexin V and propidium iodide; type: cell-based, murine; details: 100 and 500 nM, 24 hours
# [7] = test system: FLT3-D835Y-transformed HCD-57 cells; assay: Apoptosis assay, annexin V and propidium iodide; type: cell-based, murine; details: 100 and 500 nM, 24 hours
# [8] = test system: HCD-57 cells expressing FLT3-D835Y; assay: XTT cell viability assay, transformed HCD-57; type: cell-based, murine; details: 48 hours
# [9] = test system: HCD-57 cells transformed with JAK2V617F; details: XTT, 48 hours
# [10] = test system: FLT3-D835Y-transformed HCD-57 cells; assay: Cell cycle analysis, propidium iodide; type: cell-based, murine; details: 100 and 500 nM, 24 hours
# [11] = test system: FLT3 signaling in FLT3-D835Y-transformed HCD-57 cells; assay: Cell signaling western blot; type: cell-based, murine; details: 3 hours
# Procedure, shortened: as §1
# [12] = test system: HCD-57 cells expressing FLT3-ITD; assay: XTT cell viability assay, transformed HCD-57; type: cell-based, murine; details: 48 hours
structure (smiles),measurement,setting,value
CNC(=O)c1cc(Oc2ccc(NC(=O)Nc3ccc(Cl)c(C(F)(F)F)c3)cc2)ccn1 [sorafenib],"phosphorylation of FLT3, ERK and Akt",[1],strong inhibitory effect
same,"cell cycle distribution (G1, S+G2)",[2],exhibited such an effect only on the FLT3-ITD cells
same,apoptosis,parent HCD-57 cells [3],neither JI6 nor sorafenib displayed significant effects
same,effect on cell growth/viability,[4],far less active
same,effect on cell viability,parent HCD-57 cells [5],far less active
same,percentage of apoptotic and necrotic cells,[6],potent to induce apoptosis and necrosis
same,percentage of apoptotic and necrotic cells,[7],no effect
same,effect on cell growth/viability,[8],far less active
same,effect on cell viability,[9],far less active
same,"cell cycle distribution (G1, S+G2)",[10],exhibited such an effect only on the FLT3-ITD cells
same,"phosphorylation of FLT3, ERK and Akt",[11],much less effective
same,effect on cell growth/viability,[12],strongly inhibited
